High-throughput results deposited in PubChem by several laboratories.
b-catenin transl: modulators of beta-catenin nuclear translocation | AID 1665 | HeLa beta-catenin nuclear translocation, immunofluorescence imaging | 190,000 tested, 0.3% active | nuclear translocation activity, % at 5 µM;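 active = nuclear translocation activity above 50% at 5 µM, with a well cell count of 50 or more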;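 note: per-cell ratio of nuclear to cytoplasmic median beta-catenin stain intensity; plate controls were DMSO negative control for no effect and GSK-3 inhibitor IX positive control for full effect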
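System: Human HeLa cells, endogenous beta-catenin | Compound dosing: 5 µM primary, 0.02–20 µM confirmation | Timing: 24 h compound exposure at 37°C, 5% CO2 | Measured by: Fluorescence imaging of beta-catenin antibody stain plus DAPI | Read-out basis: % activation of per-cell nuclear versus cytoplasmic median beta-catenin signal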
Efa HMGR inh: inhibitors of class II HMG-CoA reductase from Enterococcus faecalis | 190,000 tested, 0.41% active | inhibition, % at 10 µM | AID 1066 | purified E. faecalis HMGR, NADPH absorbance 340 nm kinetic;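 active = inhibition above a set limit, the median over all tested compounds plus 3 SD, cut at about 9.5% in these data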;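 note: enzyme runs in reverse so mevalonate oxidation gives rising NADPH absorbance; 0% = complete reaction with DMSO and 100% = background rate lacking mevalonate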
MT stabilizer: microtubule stabilization, imaging screen. HeLa tubulin immunostaining HCS, 24 h; share of cells brighter than vehicle mean+2SD. % tubulin-high responders, % at 10 µM. 200,000 tested, 0.83% active;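 active = plate Z-score above 3 for both tubulin-high and condensed-nucleus cell shares, with cell loss under 80%, at 10 µM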;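 note: anti alpha tubulin signal scored within the nucleus-defined area of each cell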
RAM network inh: blocks the yeast RAM network; S. cerevisiae dse1pr::URA3 reporter, 5-FOA growth OD615, 2 d; analog-sensitive cbk1-as2 kinase mutant strain; inhibition, % at 50 µM; 190,000 tested, 1.8% active; AID 868;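 active = inhibition above a set limit, 3 SD over mean compound inhibition, cut at about 8.4% in these data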;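 note: 0% = DMSO-only wells with no growth and 100% = 10 µM 1-NA-PP1 full growth; inhibition rescues growth on 5-FOA so higher OD means more RAM inhibition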
Yeast life ext: extends the lifespan of yeast. S. cerevisiae growth with nicotinamide, OD615; deaD strain in restrictive glucose medium. inhibition of the nicotinamide effect, % at 10 µM. 130,000 tested, 0.68% active. AID 775;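 active = inhibition above a set limit, placed 3 SD over the median of all compounds, cut at about 26% in these data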;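 note: 0% = nicotinamide-treated wells and 100% = cells grown without nicotinamide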
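Material: Modified budding yeast, DeaD strain | Medium: Restrictive glucose medium | Probe or stimulus: 1.5 mM nicotinamide | Dosing: Single dose 10 µM compound, 0.25% DMSO | Times: 48 h at 30 °C | Technique: OD615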
BB579 growth dn: yeast BB579 growth reduction in restrictive medium; AID 804; S. cerevisiae BB579 growth, OD615, 48 h; inhibition, % at 10 µM; 140,000 tested, 0.51% active;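 active = inhibition above a set limit, 3 SD over the mean compound inhibition, cut at about 44% in these data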
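System: Saccharomyces cerevisiae DeaD strain BB579, replicative lifespan model yeast | Buffer or medium: Restrictive glucose-based CSMM-D medium | Times: 4 h preincubation and 48 h exposure at 30 °C | Detection: OD615 turbidity measurement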
Starred values were filed as active, the others as inactive; i = inactive; nt = not tested or not shown. An excerpt weighted towards active compounds, which were near 3.5% of everything screened.

SMILES	b-catenin transl	Efa HMGR inh	MT stabilizer	RAM network inh	Yeast life ext	BB579 growth dn
Cc1cc(C)c(NC(=O)COC(=O)c2cccc3c2C(=O)c2ccccc2C3=O)c(C)c1	-2	2	2	4	18	-39
Cc1ccc(NC(=O)CN2C(=O)NC(Cc3ccccc3)C2=O)c(Br)c1 (stereo not drawn)	0	10*	3	5	nt	nt
CCCc1cc(=O)[nH]c(SCC(=O)Nc2ccc(C)cc2)n1	-6	-2	3	8.5*	nt	nt
COc1ccc(OC)c(-c2csc(N3CCC(c4ccccc4)CC3)n2)c1	-1	-1	3	3	nt	nt
CCOc1ccc(NC(=S)Nc2ccc(Br)cc2Cl)cc1	1	-3	3	8	nt	nt
COc1ccc(C2OC(=O)CC2C(=O)NCc2ccc(Cl)cc2)cc1OC (stereo not drawn)	1	-5	2	0	nt	nt
O=[N+]([O-])c1ccc2nc(SCc3ccccc3Cl)sc2c1	1	0	3	9.6*	-12	-28
COc1ccccc1OCCSc1nc2ccc([N+](=O)[O-])cc2s1	-1	2	4	1	-5	-44
CCOC(=O)N1CCc2c(sc3c2C(=O)NC(c2ccccc2)N3)C1 (stereo not drawn)	134*	4	22*	1	-6	-57
CCN(CC)S(=O)(=O)c1ccc(Cl)c(NC(=O)COC(=O)c2cccn2C)c1	-1	-5	18*	8	nt	nt
COc1ccc(C[C@H]2CN3C(=NC[C@H]3Cc3ccccc3)N2CCNC(=O)c2ccc(C)c(Br)c2)cc1	63*	nt	nt	nt	nt	nt
Fc1ccc(Br)cc1C1C=C(c2ccc(Br)cc2)Nc2ncnn21 (stereo not drawn)	-11	1	49*	4	-10	-92
COc1ccc(-c2nnc3sc(C(C)N4C(=O)c5ccccc5C4=O)nn23)cc1 (stereo not drawn)	4	4	6	1	30*	-23
COc1ccc(-c2noc(CCC(=O)N3CCN(c4cc(C)ccc4C)CC3)n2)cc1	0	-1	1	4	-17	-25
COc1ccc(O)c(-c2cc(C(F)(F)C(F)F)nc(-c3ccccc3)n2)c1	5	2	3	9.1*	-1	-17
O=C(CCCSc1ccccc1)Nc1nc(-c2ccccn2)cs1	nt	3	4	1	-5	57*
COC(=O)CCC(=O)c1oc2ccccc2c1NC(=O)CCCN1C(=O)c2ccccc2C1=O	3	4	4	8.9*	26	-40
O=C(c1ccccc1)C1C(c2ccccc2)C1[N+](=O)[O-] (stereo not drawn)	0	nt	nt	nt	nt	nt
Clc1ccc2nc3c4ccccc4cnn3c2c1	0	-3	17*	4	nt	nt
COc1ccc(/C=N/Nc2nccnc2Cl)cc1	nt	-4	2	2	-8	-25
NNC(=O)C1CC1c1ccc(Cl)cc1 (stereo not drawn)	nt	19*	5	1	2	-21
O=C(/C=C/c1cccs1)Nc1ccc(Br)cn1	166*	-6	7	1	-7	-6
CCOC(=O)CC/C(C)=N\N=C1\SC(CC(=O)O)C(=O)N1c1ccccc1 (stereo not drawn)	-2	nt	nt	nt	nt	nt
N/C(COc1cc(Cl)cc(Cl)c1)=N\O	-1	nt	nt	nt	nt	nt
CCOc1ccc(Nc2cc(=O)oc3ccccc23)cc1	1	3	29*	3	2	-35
SMILES	b-catenin transl	Efa HMGR inh	MT stabilizer	RAM network inh	Yeast life ext	BB579 growth dn
CC1(C(=O)NC(=S)NNC(=O)c2ccncc2)CCCCC1	2	1	2	-1	10	-42
CNc1oc(-c2cccc3ccccc23)nc1C#N	1	-2	9	3	-15	-33
COc1cccc(/C=C/C(=O)c2c(O)cc(C)oc2=O)c1O	nt	-3	2	1	47*	-12
O=C(NNc1ccccc1C(F)(F)F)c1sccc1Br	0	nt	nt	nt	nt	nt
O=C(O)c1ccc(/C=N/NC(=O)c2cc(-c3cccs3)nc3ccccc23)cc1	2	3	3	4	0	-13
O=C(N/N=C1\CCCc2c1[nH]c1ccc([N+](=O)[O-])cc21)c1ccncc1	3	-1	4	8.4*	5	-17
O=C(COC(=O)Cc1ccc(S(=O)(=O)N2CCCCC2)s1)Nc1ccc2c(c1)OCO2	-4	-5	1	9.4*	-15	-30
O=S(=O)(NC(=NCCc1ccc(Cl)cc1)c1ccccc1Cl)c1cccs1	-1	-11	3	4	nt	nt
Cc1cccc(C)c1NC(=S)NCc1ccncc1	1	nt	nt	nt	nt	nt
c1ccc2[nH]c(CN3CCOCC3)nc2c1	4	2	1	0	-2	19
O=C1N/C(=N\N=C\c2cccs2)SC1Cc1cccc(Cl)c1 (stereo not drawn)	25	-4	22*	5	2	-23
O=C(NCc1ccco1)C1CCCN(S(=O)(=O)Cc2ccccc2)C1 (stereo not drawn)	2	-10	1	2	-10	-6
CCOc1ccc(N=Cc2c(O)c3ccccc3oc2=O)cc1	-4	1	2	2	88*	-39
COc1cccc(-c2nc3sc4c(c3c(=O)[nH]2)CCCCC4)c1	2	0	i	0	-3	-12
COCCCNS(=O)(=O)c1ccc2c(c1)OCCO2	-6	1	2	2	-4	-26
CSC1=NS(=O)(=O)c2c(C)nn(C)c2S1	-1	nt	nt	nt	nt	nt
O=C(c1ccc(F)cc1)N1CCN=C1c1ccccc1	nt	0	2	2	8	-22
Nc1ncncc1-c1ccc2ccccc2c1	-1	nt	nt	nt	nt	nt
Oc1ccc(COCc2ccccc2)c2cccnc12	nt	-4	8	1	-16	99*
CCC1C(=O)N=C(SCC(=O)Nc2ccccc2)NC1=O (stereo not drawn)	-3	0	5	1	nt	51*
COc1ccc2c(c1)CCc1c-2nc2ccccc2c1N1CCOCC1	2	nt	nt	nt	nt	nt
FC(F)(Cl)c1nnc2ccc(Cl)nn12	-4	-5	2	2	nt	nt
CCOc1ncccc1C(=O)NCc1ccc(OC)cc1	24	-7	36*	5	-21	-11
O=C(O)c1cccc(-n2cccc2/C=C2/NC(=O)N(c3ccc(Cl)cc3)C2=O)c1	-5	10*	2	0	nt	nt
COc1cccc2sc(Nc3nc(-c4ccncc4)cs3)nc12	55*	-8	23*	-2	nt	nt
COc1cc(Br)cc(CNc2ccc(F)c([N+](=O)[O-])c2)c1O	3	0	2	8.9*	nt	nt
